Source: PubChem BioAssay
Mcl1 Bid PPI: Mcl-1/Bid interaction inhibition. inhibition, % at 21.7 µM. TR-FRET Mcl-1/Bid-Dy647 peptide binding, 1536-well. hit rate 0.97% among 220,000;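 active = compounds that cut the binding signal by more than half at the single screening dose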;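 note: His-tagged Mcl-1 with europium anti-His antibody binding Bid BH3 peptide; 0% = Mcl-1 plus peptide wells and 100% = peptide-only wells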
Biofilm kill mix: mixtures killing C. albicans biofilm. C. albicans biofilm persisters + clotrimazole, fluorescence viability; primary screen in compound mixtures of four per well. inhibition, % at 7.6 µM. hit rate 0.02% among 120,000. AID 1242;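 active = inhibition above 30.3% in the primary screen of four-compound pools, then above 30% when the compound was retested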;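 note: compounds exposed to preformed 24 h biofilms for 48 h; 0% = untreated biofilm control and 100% = clotrimazole plus chlorhexidine kill blank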
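Test system: C. albicans biofilms. Buffer or medium: RPMI/MOPS medium, pH 7.0. Timing: 48 h compound exposure at 37 °C. Technique: Alamar Blue fluorescence. Evaluation: percent inhibition of biofilm viability.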
Hck-Nef inh: inhibitors of human Hck kinase activated by Nef; Recombinant Hck-YEEI plus Nef, Z-Lyte FRET kinase assay; inhibition, % at 20 µM; hit rate 0.68% among 220,000; AID 463187;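 active = Hck-Nef kinase inhibition above about 50%, limit read from the data; inactive = inhibition below that limit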;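 note: 0% = DMSO with Hck plus Nef and 100% = Hck alone without Nef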
Target sequence (P08631 whole entry, looked up): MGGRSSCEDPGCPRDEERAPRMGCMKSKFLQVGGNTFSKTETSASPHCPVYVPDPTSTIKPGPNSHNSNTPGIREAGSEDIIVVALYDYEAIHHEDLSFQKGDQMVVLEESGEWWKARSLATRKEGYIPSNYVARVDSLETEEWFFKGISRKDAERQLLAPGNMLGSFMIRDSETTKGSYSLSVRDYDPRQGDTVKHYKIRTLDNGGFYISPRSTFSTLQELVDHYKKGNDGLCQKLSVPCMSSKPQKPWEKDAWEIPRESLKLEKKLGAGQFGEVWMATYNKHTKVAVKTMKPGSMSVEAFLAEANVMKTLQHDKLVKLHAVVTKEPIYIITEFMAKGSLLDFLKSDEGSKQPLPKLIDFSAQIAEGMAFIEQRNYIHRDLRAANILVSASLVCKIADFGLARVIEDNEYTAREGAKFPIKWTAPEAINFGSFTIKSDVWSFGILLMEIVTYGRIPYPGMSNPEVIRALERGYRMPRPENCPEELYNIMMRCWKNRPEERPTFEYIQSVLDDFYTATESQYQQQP
Bim-Mcl-1: disrupts Bim peptide binding to human Mcl-1; inhibition, % at 10 µM; AID 1009; hit rate 0.1% among 190,000; Bead-based flow cytometry, Bim peptide-Mcl-1 binding; Q07820; in the data active = inhibition above about 40%;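 note: 0% = no compound tracer wells and 100% = peptide blocker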
14-3-3 Bad inh: disrupts binding of bovine 14-3-3 zeta to phospho-Bad peptide; P63103; TR-FRET 14-3-3zeta/Dy647-pBad peptide displacement, 1 h; inhibition, % at 21.7 µM; hit rate 0.71% among 220,000;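 active = inhibition above about 70%, limit read from the data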;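 note: 0% = full 14-3-3 plus peptide FRET controls and 100% = background without 14-3-3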
Mcl1 Noxa PPI: Mcl-1/Noxa interaction inhibition. Q07820. TR-FRET Mcl-1/Noxa peptide binding, 2 h. inhibition, % at 21.7 µM. hit rate 1.5% among 220,000. AID 1022;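 active = compounds that cut the protein-peptide binding signal by more than 50% relative to plate controls in a single-dose test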;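 note: His-tagged Mcl-1 with rhodamine Noxa BH3 peptide and terbium anti-His antibody; 0% = Mcl-1 plus Noxa peptide wells and 100% = peptide-only wells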
* = called active by the depositor; x = no result shown. Only some compounds are listed: those with a hit (about 3.2% of all), similar ones and a draw of the others.

SMILES | Mcl1 Bid PPI | Biofilm kill mix | Hck-Nef inh | Bim-Mcl-1 | 14-3-3 Bad inh | Mcl1 Noxa PPI
c1ccc(-c2ccc(-c3n(-c4ccccn4)c4ccccc4[n+]3-c3ccccn3)cc2)cc1 | 16 | 5 | 23 | -1 | 12 | 87*
O=C1NC(=O)N(c2ccccc2)C(=O)/C1=C\c1ccc2c3c(cccc13)CC2 | 12 | 19 | 4 | -4 | 37 | 81*
Cc1cccc(N2C(=O)/C(=C/N3CCN(C(=O)c4ccco4)CC3)C(=O)NC2=S)c1 | -27 | x | -1 | -5 | 18 | 62*
CN1CCN(c2ccc([N+](=O)[O-])c(NCC3CCCO3)c2)CC1 (stereo unspecified) | -12 | 20 | 2 | -5 | 10 | 15
CCCC(=O)C1C(=O)NC(=O)NC1=O | x | x | -1 | 3 | x | x
Fc1ccc2c(c1)nnn2C1CCN(Cc2nnnn2C2CCCCC2)CC1 | -10 | x | 0 | -2 | 80* | 9
CCC(C)N1CCN(C(=O)Cc2ccccc2)CC1 (stereo unspecified) | 29 | x | -21 | 0 | 80* | 21
O=C(O)c1cccc2c1NC(C(=O)O)C1CC(Sc3ccccc3[N+](=O)[O-])C(Cl)C21 (stereo unspecified) | 1 | 15 | 13 | 0 | 29 | 94*
COc1ccc(Br)cc1CN1CCN(C(=O)Cc2ccccc2)CC1 | 30 | x | -22 | -1 | 86* | 22
O=C1NS(=O)c2cc([N+](=O)[O-])cc([N+](=O)[O-])c21 (stereo unspecified) | -10 | -27 | 18 | 1 | 4 | 28
CC(=O)CC(c1ccccc1[N+](=O)[O-])c1c(O)c2ccccc2oc1=O (stereo unspecified) | -9 | 22 | -14 | x | 4 | 1
COc1ccc(N2C(=O)NC(=O)/C(=C/c3ccc([N+](=O)[O-])s3)C2=O)cc1 | -11 | 30 | 19 | x | 2 | 51*
CCOC(=O)c1c(NC(=O)C(c2ccccc2)c2ccccc2)sc2c1C1CCN2CC1 | 21 | x | -1 | 0 | 79* | -14
Cc1ccc(N2C(=O)NC(=O)/C(=C\c3ccc(N4CCOCC4)cc3)C2=O)cc1 | -50 | 9 | 5 | -1 | 3 | 16
FC(F)(F)c1cccc(-n2nnnc2C2(N3CCOCC3)CCCCC2)c1 | -13 | x | -1 | 0 | 3 | 9
c1cncc(C2CC(c3cccs3)n3ncnc3N2)c1 (stereo unspecified) | -16 | x | -4 | -6 | 2 | -25
COc1cccc(N2C(=O)NC(=O)/C(=C/c3ccc4c(c3)Cc3ccccc3-4)C2=O)c1 | 9 | 19 | 115* | 0 | 25 | 41
Cc1ccccc1NC(=O)c1cc(-c2ccccc2)n(CCCN2CCOCC2)c1C | 63* | 16 | 7 | x | -8 | 4
Cc1nc2cc(F)ccc2n1C1CCN(Cc2nnnn2CCc2ccccc2)CC1 | 21 | x | 3 | 0 | 80* | 28
CC(C)N1CCN(c2ccc(O)cc2)CC1 | -67 | -12 | 3 | -6 | -8 | 54*
CCC(C)N1C(=O)NC(=O)C2(Cc3c(ccc4ccccc34)N(C)C2)C1=O (stereo unspecified) | -105 | x | 0 | 2 | -8 | 59*
COc1ccc(CC(=O)N2CCN(C)CC2)cc1OC | -9 | x | 1 | -1 | 73* | -3
C=C(C=O)CC1CC(O)[C@]2(C)OC3CC4OC5C[C@]6(C)O[C@]7(C)CCC8OC9C[C@]%10(C)OC%11C(C)=CC(=O)OC%11CC%10OC9C[C@@H](C)C8OC7CC6O[C@]5(C)CC5OC5C4OC3CC2O1 (stereo partly specified) | 78* | 10 | 0 | -3 | 7 | 10
C=C(CO)CC1CC(O)[C@]2(C)OC3CC4OC5C[C@]6(C)O[C@]7(C)CCC8OC9C[C@]%10(C)OC%11C(C)=CC(=O)OC%11CC%10OC9C[C@@H](C)C8OC7CC6O[C@]5(C)C/C=C\C4OC3CC2O1 (stereo partly specified) | 7 | 19 | -7 | -1 | 4 | 17
Cc1ccc(N2C(=O)/C(=C/N3CCN(C(=O)c4ccco4)CC3)C(=O)NC2=S)cc1C | -41 | x | -1 | 0 | 10 | 8
SMILES | Mcl1 Bid PPI | Biofilm kill mix | Hck-Nef inh | Bim-Mcl-1 | 14-3-3 Bad inh | Mcl1 Noxa PPI
CC(=O)c1ccc2c(c1)C1C(Cl)C(Sc3ccccc3[N+](=O)[O-])CC1C(C(=O)O)N2 (stereo unspecified) | 42 | 13 | 25 | -14 | -3 | 110*
C=CP(=O)(O)c1ccccc1 | 55* | x | 0 | -1 | 17 | 29
COc1ccc2c(c1)CC1(CN2C)C(=O)NC(=O)N(CCc2ccccc2)C1=O (stereo unspecified) | -13 | x | 3 | -3 | 8 | 31
COc1ccccc1N1C(=O)NC(=O)/C(=C/c2ccc([N+](=O)[O-])s2)C1=O | -25 | 30 | 32 | x | 11 | 45
COc1ccc(CCNCc2ccccn2)cc1OC | 14 | x | 9 | -2 | 75* | 7
O=C1C=Cc2ccccc2C1=O | 7 | 12 | 26 | 1 | 32 | 73*
CC(=O)N1N=C2C3CCN(CC3)C2C1c1ccc(F)cc1 (stereo unspecified) | -4 | 16 | 0 | 1 | -13 | 11
CCCCCCC(=O)c1c(O)n(-c2ccc(OC)cc2)c(=O)[nH]c1=O (tested in a mixture with another compound) | -22 | 22 | 17 | x | 6 | 16
CN1CCN(c2ncc(C=O)s2)CC1 | 2 | 11 | -15 | 0 | -2 | 1
COc1cccc(N2C(=O)NC(=O)/C(=C/c3ccc([N+](=O)[O-])s3)C2=O)c1 | -59 | 27 | 6 | x | 7 | 61*
Cc1ccc(CC(=O)N2CCN(Cc3ccccc3)CC2)cc1 | -11 | 8 | 20 | -1 | -15 | 3
CC(=O)c1c(C)n(C2CCCCC2)c2ccc(O)cc12 | -35 | 7 | 43 | 0 | -6 | 20
O=C(O)CCn1cc(C=C2C(=O)NC(=S)NC2=O)c(-c2cc3ccccc3oc2=O)n1 | 5 | 30 | 48 | 2 | 38 | 81*
COc1ccccc1N1C(=O)NC(=O)/C(=C/c2ccc3c4c(cccc24)CC3)C1=O | 18 | 11 | 6 | -32 | -1 | 15
CN(C)[C@@H]1C(=O)C(C(N)=O)=C(O)[C@@]2(O)C(=O)C3=C(O)c4c(O)cccc4[C@@](C)(O)[C@H]3[C@H](O)[C@@H]12 | 72* | 4 | 9 | 3 | 89* | 111*
COc1ccc(CCNCc2ccc(F)cc2)cc1OC | 0 | x | -2 | -1 | -10 | 7
Cc1ccc(N2C(=O)NC(=O)/C(=C\c3ccc([N+](=O)[O-])o3)C2=O)cc1 | 17 | 2 | 50* | 0 | 47 | 70*
CCN1CCN(Cc2ccc(OC(F)(F)F)cc2)CC1 | -7 | x | 0 | 0 | 85* | 19
CN=C(SCC(=O)c1cccc(Cl)c1)c1c(O)n(C)c(=O)n(C)c1=O | -27 | 16 | 7 | x | -6 | -16
